Assay results as given in ChEMBL document CHEMBL2046313, “Discovery and evaluation of a non-Zn chelating, selective matrix metalloproteinase 13 (MMP-13) inhibitor for potential intra-articular treatment of osteoarthritis” (J Med Chem, 2012).

What was measured:
[1] = target: T1, A disintegrin and metalloproteinase with thrombospondin motifs 4 (Homo sapiens, UniProt O75173); test: Inhibition of human recombinant aggrecanase 1 using aggrecan-IGD as substrate measured after 15 mins by ELISA
T1 sequence (O75173 whole entry): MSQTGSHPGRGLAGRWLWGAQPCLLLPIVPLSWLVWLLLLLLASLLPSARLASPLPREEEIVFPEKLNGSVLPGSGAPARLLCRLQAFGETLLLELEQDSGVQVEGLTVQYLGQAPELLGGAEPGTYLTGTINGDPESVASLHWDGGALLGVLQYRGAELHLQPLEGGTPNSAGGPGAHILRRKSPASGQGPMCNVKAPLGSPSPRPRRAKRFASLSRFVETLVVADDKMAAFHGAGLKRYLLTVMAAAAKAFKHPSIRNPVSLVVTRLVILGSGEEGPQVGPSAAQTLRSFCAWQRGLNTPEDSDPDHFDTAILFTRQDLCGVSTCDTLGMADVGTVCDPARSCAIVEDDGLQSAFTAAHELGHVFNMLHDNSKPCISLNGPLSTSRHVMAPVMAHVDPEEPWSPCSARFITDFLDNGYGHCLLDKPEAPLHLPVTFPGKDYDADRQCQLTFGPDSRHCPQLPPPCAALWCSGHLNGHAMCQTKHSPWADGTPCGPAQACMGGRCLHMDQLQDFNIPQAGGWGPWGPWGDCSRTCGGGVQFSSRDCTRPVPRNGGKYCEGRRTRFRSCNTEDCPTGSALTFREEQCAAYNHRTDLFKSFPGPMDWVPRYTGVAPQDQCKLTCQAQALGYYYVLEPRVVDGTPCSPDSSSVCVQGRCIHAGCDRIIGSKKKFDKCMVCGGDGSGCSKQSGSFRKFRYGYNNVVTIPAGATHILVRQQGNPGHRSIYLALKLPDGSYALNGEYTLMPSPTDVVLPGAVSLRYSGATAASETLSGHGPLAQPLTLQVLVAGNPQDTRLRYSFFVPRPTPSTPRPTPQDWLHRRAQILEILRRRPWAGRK
In short: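 Aggrecanase-1 was run in 50 mM Tris-HCl pH 7.5, 150 mM NaCl, 5 mM CaCl₂, 0.05% Brij-35, with 100 nM recombinant human aggrecan interglobular domain as substrate, for 15 min at 37 °C. The reaction was stopped with EDTA, and ARGSVIL neoepitopes were quantified by ELISA.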

[2] = target: Disintegrin and metalloproteinase domain-containing protein 17 (Homo sapiens, UniProt P78536); test: Inhibition of human recombinant TACE using MCA-Pro-Leu-Ala-Gln-Ala-Val-Dpa-Arg-Ser-Ser-Ser-Arg-NH2 as substrate preincubated for 10 mins measured by fluorescence analysis
Disintegrin and metalloproteinase domain-containing protein 17, sequence (P78536 whole entry, the tested form may be a part): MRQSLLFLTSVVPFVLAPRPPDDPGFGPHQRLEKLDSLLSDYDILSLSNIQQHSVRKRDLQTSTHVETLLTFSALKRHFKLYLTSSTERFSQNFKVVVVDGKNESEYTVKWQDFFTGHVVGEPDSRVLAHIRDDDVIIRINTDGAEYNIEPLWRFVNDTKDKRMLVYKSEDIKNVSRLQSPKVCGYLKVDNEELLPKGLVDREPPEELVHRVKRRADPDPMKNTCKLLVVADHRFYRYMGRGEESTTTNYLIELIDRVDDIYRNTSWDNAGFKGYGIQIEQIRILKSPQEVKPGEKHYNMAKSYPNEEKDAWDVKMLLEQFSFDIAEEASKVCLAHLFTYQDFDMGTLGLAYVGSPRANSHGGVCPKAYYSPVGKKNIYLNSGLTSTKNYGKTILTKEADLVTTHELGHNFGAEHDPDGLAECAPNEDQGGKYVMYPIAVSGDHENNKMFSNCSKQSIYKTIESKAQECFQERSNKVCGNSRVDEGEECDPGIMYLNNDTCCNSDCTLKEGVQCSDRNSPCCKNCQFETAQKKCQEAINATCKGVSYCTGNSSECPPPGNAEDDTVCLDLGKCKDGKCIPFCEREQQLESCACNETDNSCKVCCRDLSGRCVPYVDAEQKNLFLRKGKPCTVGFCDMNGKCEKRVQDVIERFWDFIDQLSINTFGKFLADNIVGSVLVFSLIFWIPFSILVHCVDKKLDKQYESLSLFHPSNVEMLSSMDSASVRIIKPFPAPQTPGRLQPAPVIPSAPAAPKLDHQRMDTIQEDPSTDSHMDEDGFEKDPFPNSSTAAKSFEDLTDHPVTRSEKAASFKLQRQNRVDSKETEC
In short: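 Recombinant human TACE was assayed with its fluorogenic peptide substrate in 25 mM Tris-HCl pH 9, 1.25 μM Zn(OAc)₂, 0.005% Brij-35. Enzyme was 1–10 nM and substrate 4–10 μM. Enzyme was preincubated 10 min with varying inhibitor concentrations, and IC50 came from at least duplicate runs.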

[3] = target: 72 kDa type IV collagenase (Homo sapiens, UniProt P08253); test: Inhibition of human recombinant MMP2 using MCA-Pro-Leu-Gly-Leu-Dpa-Ala-Arg-NH2.AcOH as substrate preincubated for 10 mins measured by fluorescence analysis
72 kDa type IV collagenase, sequence (P08253 whole entry, the tested form may be a part): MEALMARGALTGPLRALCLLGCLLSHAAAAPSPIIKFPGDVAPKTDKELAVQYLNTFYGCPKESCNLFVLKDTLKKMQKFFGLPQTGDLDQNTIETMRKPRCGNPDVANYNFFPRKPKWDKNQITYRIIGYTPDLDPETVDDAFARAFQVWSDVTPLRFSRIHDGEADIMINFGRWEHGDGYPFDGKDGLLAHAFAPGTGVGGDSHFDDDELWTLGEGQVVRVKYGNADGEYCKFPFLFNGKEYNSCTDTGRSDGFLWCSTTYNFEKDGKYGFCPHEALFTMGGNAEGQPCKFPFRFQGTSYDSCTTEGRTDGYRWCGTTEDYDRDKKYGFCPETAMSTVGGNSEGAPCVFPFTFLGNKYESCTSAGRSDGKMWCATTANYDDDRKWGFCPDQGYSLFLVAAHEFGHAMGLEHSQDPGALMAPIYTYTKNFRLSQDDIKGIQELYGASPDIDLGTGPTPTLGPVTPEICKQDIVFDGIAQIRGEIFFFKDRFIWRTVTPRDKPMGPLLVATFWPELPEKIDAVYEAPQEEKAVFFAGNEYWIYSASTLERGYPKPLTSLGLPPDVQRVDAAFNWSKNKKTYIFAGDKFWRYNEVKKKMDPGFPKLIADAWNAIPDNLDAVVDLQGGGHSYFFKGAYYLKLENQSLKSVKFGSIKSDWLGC
In short: (§1)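 Catalytic domains of recombinant human MMPs were assayed with fluorogenic OmniMMP substrate in 50 mM Tris-HCl pH 7.5, 150 mM NaCl, 5 mM CaCl₂, 0.05% Brij-35. Enzyme was 1–10 nM and substrate 4–10 μM, optimized per assay. Enzyme was preincubated 10 min with varying inhibitor concentrations, and IC50 was calculated from runs done at least in duplicate.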

[4] = target: Matrix metalloproteinase-9 (Homo sapiens, UniProt P14780); test: Inhibition of human recombinant MMP9 using MCA-Pro-Leu-Gly-Leu-Dpa-Ala-Arg-NH2.AcOH as substrate preincubated for 10 mins measured by fluorescence analysis; in short: as §1
Matrix metalloproteinase-9, sequence (P14780 whole entry): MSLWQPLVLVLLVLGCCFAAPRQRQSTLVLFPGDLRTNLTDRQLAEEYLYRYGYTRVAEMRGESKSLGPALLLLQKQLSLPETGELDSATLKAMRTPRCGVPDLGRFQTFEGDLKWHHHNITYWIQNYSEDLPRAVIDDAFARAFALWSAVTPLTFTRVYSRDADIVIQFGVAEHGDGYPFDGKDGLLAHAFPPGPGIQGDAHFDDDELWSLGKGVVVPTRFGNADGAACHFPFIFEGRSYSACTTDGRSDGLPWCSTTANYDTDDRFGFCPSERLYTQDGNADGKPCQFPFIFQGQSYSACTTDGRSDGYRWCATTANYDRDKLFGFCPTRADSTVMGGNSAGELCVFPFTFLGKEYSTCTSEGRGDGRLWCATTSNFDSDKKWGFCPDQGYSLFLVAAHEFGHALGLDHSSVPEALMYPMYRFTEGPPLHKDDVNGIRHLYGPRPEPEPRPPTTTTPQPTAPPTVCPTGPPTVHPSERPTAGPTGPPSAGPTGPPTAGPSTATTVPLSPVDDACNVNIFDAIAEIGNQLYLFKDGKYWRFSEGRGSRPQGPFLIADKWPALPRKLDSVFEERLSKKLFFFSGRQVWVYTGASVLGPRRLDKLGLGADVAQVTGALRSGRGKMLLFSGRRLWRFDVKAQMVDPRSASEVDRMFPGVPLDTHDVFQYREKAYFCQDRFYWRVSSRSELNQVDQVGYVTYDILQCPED

Rattus norvegicus [5] = species: Rattus norvegicus; test: Chondroprotective activity in Sprague-Dawley rat cartilage assessed as inhibition of MMP13-mediated C1,C2 release at 0.5 mg/joint, ia measured on day 14 by ELISA; assay type: functional
In short: (§2)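 Male Sprague-Dawley rats (175−200 g, three per group) received one IA injection of 50 μL PBS holding 10 mg/mL suspension (sonicated, vortexed) into right knee. They were killed at 1, 7, 14 or 21 days, and tibial cartilage was collected. Cartilage was then challenged with 10 μg/mL APMA-activated human MMP-13 for 24 h at 37 °C in Tris pH 7.5. The reaction was stopped with 10 mM EDTA, and released C1,2C was measured by ELISA. Vehicle cartilage incubated with or without MMP-13 defined 100% and 0%.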

Matrilysin = target: T2, Matrilysin (Homo sapiens, UniProt P09237); test: Inhibition of human recombinant MMP7 using MCA-Pro-Leu-Gly-Leu-Dpa-Ala-Arg-NH2.AcOH as substrate preincubated for 10 mins measured by fluorescence analysis; in short: as §1
T2 sequence (P09237 whole entry): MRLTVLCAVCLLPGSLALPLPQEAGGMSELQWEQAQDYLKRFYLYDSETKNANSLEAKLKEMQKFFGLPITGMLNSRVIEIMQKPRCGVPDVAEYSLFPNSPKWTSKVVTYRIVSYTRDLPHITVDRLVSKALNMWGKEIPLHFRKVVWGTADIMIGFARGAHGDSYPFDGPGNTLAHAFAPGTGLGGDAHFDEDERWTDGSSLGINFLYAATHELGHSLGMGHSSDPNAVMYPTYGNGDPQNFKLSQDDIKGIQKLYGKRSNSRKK

Collagenase 3 = Collagenase 3 (Homo sapiens, UniProt P45452); test: Inhibition of human recombinant MMP13 using MCA-Pro-Cha-Gly-Nva-His-Ala-Dpa-NH2 as substrate preincubated for 10 mins measured by fluorescence analysis
In short: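 Catalytic domain of recombinant human MMP-13 was assayed with fluorogenic substrate in 50 mM Tris-HCl pH 7.5, 150 mM NaCl, 5 mM CaCl₂, 0.05% Brij-35. Enzyme was 1–10 nM and substrate 4–10 μM. It was preincubated 10 min with varying inhibitor concentrations, and IC50 came from at least duplicate runs.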

[6] = target: Macrophage metalloelastase (Homo sapiens, UniProt P39900); test: Inhibition of human recombinant MMP12 using MCA-Pro-Leu-Gly-Leu-Dpa-Ala-Arg-NH2.AcOH as substrate preincubated for 10 mins measured by fluorescence analysis; in short: as §1
Macrophage metalloelastase, sequence (P39900 whole entry): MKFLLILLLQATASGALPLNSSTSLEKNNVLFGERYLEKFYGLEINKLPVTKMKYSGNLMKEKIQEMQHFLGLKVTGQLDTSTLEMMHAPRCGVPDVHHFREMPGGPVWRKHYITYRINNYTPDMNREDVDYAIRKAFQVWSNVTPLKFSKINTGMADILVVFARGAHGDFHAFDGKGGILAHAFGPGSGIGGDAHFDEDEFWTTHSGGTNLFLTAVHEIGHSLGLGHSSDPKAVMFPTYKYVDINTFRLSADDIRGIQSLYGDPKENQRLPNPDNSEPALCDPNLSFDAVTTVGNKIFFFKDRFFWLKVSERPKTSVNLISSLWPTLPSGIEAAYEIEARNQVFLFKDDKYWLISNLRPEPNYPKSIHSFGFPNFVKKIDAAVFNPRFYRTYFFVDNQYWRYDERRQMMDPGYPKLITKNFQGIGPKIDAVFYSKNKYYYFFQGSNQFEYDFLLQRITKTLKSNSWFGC

Rattus norvegicus [7] = species: Rattus norvegicus; test: Chondroprotective activity in Sprague-Dawley rat cartilage assessed as inhibition of MMP13-mediated C1,C2 release at 0.5 mg/joint, ia measured after 24 hrs by ELISA; assay type: functional; in short: as §2
Interstitial collagenase = target: T3, Interstitial collagenase (Homo sapiens, UniProt P03956); test: Inhibition of human recombinant MMP1 using MCA-Pro-Leu-Gly-Leu-Dpa-Ala-Arg-NH2.AcOH as substrate preincubated for 10 mins measured by fluorescence analysis; in short: as §1
T3 sequence (P03956 whole entry): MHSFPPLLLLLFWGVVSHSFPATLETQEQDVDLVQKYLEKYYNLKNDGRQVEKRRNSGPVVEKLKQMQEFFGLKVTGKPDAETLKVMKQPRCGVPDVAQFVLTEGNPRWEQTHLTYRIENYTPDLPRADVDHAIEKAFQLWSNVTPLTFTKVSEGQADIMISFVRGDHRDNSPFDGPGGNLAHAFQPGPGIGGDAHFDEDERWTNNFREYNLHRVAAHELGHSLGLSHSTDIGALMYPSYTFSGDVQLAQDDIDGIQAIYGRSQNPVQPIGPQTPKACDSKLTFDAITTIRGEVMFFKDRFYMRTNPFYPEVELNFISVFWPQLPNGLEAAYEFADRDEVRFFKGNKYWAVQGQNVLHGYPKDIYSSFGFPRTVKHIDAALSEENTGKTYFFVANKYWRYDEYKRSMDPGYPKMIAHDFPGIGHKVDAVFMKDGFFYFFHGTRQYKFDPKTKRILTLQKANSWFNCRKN

Rattus norvegicus [8] = species: Rattus norvegicus; test: Chondroprotective activity in Sprague-Dawley rat cartilage assessed as inhibition of MMP13-mediated C1,C2 release at 0.5 mg/joint, ia measured on day 7 by ELISA; assay type: functional; in short: as §2
Stromelysin-1 = Stromelysin-1 (Homo sapiens, UniProt P08254); test: Inhibition of human recombinant MMP3 using MCAArg-Pro-Lys-Pro-Val-Glu-Nva-Trp-Arg-Lys(DNP)-NH2 as substrate preincubated for 10 mins measured by fluorescence analysis
Stromelysin-1, sequence (P08254 whole entry, the tested form may be a part): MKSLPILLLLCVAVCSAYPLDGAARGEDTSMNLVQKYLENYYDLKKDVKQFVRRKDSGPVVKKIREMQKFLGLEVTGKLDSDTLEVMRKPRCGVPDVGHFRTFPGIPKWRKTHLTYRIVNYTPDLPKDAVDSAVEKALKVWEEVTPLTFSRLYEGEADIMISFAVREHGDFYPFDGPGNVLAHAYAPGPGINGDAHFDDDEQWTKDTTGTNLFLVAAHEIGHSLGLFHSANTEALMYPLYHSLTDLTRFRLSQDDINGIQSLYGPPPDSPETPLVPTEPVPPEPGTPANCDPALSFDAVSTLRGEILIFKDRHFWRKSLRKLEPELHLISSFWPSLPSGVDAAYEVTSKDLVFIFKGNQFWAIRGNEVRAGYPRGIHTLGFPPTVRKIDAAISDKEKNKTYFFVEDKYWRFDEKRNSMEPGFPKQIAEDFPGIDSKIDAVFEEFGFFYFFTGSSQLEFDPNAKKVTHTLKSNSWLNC
In short: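 Catalytic domain of recombinant human MMP-3 was assayed with NFF-3 fluorogenic substrate in 50 mM MES pH 6.0, 10 mM CaCl₂, 0.05% Brij-35. Enzyme was 1–10 nM and substrate 4–10 μM. Enzyme was preincubated 10 min with varying inhibitor concentrations, and IC50 came from at least duplicate runs.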

[9] = target: Matrix metalloproteinase-14 (Homo sapiens, UniProt P50281); test: Inhibition of human recombinant MMP14 using MCA-Pro-Leu-Gly-Leu-Dpa-Ala-Arg-NH2.AcOH as substrate preincubated for 10 mins measured by fluorescence analysis; in short: as §1
Neutrophil collagenase = Neutrophil collagenase (Homo sapiens, UniProt P22894); test: Inhibition of human recombinant MMP8 using MCA-Pro-Leu-Gly-Leu-Dpa-Ala-Arg-NH2.AcOH as substrate preincubated for 10 mins measured by fluorescence analysis; in short: as §1
Neutrophil collagenase, sequence (P22894 whole entry): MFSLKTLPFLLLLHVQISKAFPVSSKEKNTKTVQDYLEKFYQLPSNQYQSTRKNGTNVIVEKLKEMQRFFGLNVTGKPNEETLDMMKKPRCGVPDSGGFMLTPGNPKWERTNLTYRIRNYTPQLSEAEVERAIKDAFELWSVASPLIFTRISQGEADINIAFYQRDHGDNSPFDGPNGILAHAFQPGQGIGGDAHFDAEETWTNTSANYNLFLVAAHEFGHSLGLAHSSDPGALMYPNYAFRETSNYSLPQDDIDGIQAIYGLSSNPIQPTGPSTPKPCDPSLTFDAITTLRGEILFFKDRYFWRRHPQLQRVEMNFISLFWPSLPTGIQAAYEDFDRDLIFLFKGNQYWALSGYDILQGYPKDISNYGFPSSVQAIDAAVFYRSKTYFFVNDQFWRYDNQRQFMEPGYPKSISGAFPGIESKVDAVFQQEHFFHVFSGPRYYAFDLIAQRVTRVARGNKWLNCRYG

Cartilage tissue = test: Inhibition of collagen degradation in bovine articular cartilage assessed as inhibition of interlukein-1alpha/oncostatin M-induced C1,C2 release measured after 11 days by ELISA; assay type: functional, tissue-based; settings: Bos taurus, 264 h
In short: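 Freshly isolated bovine articular cartilage pieces (~3 mm²) were stimulated with 5 ng/mL IL-1α plus 50 ng/mL OSM, with or without compound, for 11 days. Medium was refreshed twice weekly. Collagen degradation products in the conditioned medium were quantified by C1,2C ELISA.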

Question: What does the source list for Cc1c(C(=O)O)ccc2c1CC[C@@H]2NC(=O)c1cc(C(=O)NCc2ccc(F)c(C(F)(F)F)c2)nc2c(F)cnn12?
Answer: IC50 [1]: 7 µM; IC50 [2]: > 20 µM; IC50 [3]: > 20 µM; IC50 [4]: > 20 µM; inhibition (INH) (Rattus norvegicus [5]): 0%; IC50 (Matrilysin): > 20 µM; IC50 (Collagenase 3): 0.0013 µM; IC50 [6]: > 20 µM; inhibition (INH) (Rattus norvegicus [7]): 95%; IC50 (Interstitial collagenase): > 20 µM; inhibition (INH) (Rattus norvegicus [8]): 60%; IC50 (Stromelysin-1): 15 µM; IC50 [9]: > 20 µM; IC50 (Neutrophil collagenase): > 20 µM; IC50 (Cartilage tissue): 0.005 µM
